In ChEMBL document CHEMBL1149147, “NR2B-selective N-methyl-D-aspartate antagonists: synthesis and evaluation of 5-substituted benzimidazoles” (J Med Chem, 2004):
pIC50, pKi: −log10 of the molar value.

Assays:
[1] = target: T1, Glutamate NMDA receptor; GRIN1/GRIN2B (Homo sapiens, UniProt Q05586+Q13224); experiment: In vitro inhibition of Glu/Gly stimulated [Ca2+] influx in LtK-cells expressing the hNR1a/NR2B receptor; type: functional
How it was run: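 Fluorescence readout of Ca2+ flux stimulated by glutamate/glycine in Ltk- cells stably expressing human NR1a/NR2B, measured as inhibition. IC50 is the geometric mean of at least n = 4, with 2×SEGM given.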

[2] = target: Voltage-gated inwardly rectifying potassium channel KCNH2 (Homo sapiens, UniProt Q12809); experiment: In vitro inhibition of MK-499 binding to hERG in HEK293 cells; type: cell-based; details: read-out: IP
[3] = target: T1, Glutamate NMDA receptor; GRIN1/GRIN2B; experiment: Compound was evaluated for in vitro inhibition of [3H][(E)-N-(2-methoxybenzyl)cinnamamidine binding to human NR1a/NR2B receptors expressed in LtK-cells; type: cell-based
[4] = target: T2, Adrenergic receptor alpha-1 (Rattus norvegicus, UniProt P15823+P23944+P43140); experiment: In vitro inhibitory activity against alpha-1 adrenergic receptor binding to rat brain membranes; design: species or system Membrane
T2 sequence (P15823 whole entry): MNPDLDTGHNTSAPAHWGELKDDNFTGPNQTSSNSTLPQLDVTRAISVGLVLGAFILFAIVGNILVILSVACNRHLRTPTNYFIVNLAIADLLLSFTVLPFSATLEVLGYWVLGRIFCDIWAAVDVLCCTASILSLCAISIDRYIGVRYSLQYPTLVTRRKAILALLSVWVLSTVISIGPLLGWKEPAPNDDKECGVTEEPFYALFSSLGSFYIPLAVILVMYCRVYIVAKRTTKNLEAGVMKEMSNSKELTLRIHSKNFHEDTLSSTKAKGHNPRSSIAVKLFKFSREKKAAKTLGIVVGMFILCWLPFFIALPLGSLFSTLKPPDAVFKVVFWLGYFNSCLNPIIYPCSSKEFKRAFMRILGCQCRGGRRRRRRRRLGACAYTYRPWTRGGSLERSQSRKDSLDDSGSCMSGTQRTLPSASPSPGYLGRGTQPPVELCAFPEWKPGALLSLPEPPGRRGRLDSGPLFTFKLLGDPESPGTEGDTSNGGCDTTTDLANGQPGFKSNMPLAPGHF
T2 sequence (P23944 whole entry): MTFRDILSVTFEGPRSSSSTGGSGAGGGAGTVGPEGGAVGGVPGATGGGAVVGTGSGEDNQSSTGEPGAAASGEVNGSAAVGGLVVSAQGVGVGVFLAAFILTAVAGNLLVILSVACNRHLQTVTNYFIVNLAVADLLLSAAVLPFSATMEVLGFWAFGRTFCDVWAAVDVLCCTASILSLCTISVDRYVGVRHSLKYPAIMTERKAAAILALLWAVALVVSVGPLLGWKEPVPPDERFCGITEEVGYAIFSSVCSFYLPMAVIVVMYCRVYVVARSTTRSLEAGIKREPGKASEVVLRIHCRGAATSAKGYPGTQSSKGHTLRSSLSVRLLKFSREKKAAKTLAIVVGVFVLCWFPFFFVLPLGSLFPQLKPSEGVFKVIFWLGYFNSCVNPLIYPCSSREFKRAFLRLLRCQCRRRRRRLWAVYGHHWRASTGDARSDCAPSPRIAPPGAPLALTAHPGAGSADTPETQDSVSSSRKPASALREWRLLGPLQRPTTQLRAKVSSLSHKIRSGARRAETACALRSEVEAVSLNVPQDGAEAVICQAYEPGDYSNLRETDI
T2 sequence (P43140 whole entry): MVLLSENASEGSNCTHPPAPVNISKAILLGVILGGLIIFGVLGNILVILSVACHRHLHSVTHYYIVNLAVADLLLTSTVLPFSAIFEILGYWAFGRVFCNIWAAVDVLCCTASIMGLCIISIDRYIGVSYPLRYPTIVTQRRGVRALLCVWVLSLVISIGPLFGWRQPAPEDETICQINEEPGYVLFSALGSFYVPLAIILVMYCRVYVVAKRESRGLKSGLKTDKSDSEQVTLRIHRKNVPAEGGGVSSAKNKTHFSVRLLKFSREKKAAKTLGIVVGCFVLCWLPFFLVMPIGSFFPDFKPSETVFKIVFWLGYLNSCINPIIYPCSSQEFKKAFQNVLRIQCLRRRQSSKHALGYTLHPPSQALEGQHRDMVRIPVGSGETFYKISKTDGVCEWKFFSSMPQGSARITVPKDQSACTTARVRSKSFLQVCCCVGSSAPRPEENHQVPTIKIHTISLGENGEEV
How it was run: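 Competition binding to α1-adrenergic receptors on membranes prepared from rat brain, using the prazosin binding assay. IC50 is the geometric mean of at least 4 determinations.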

[5] = Oral bioavailability in rat; type: ADME, organism-based; details: in vivo
How it was run: (§1)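 Conscious male Sprague-Dawley rats (n = 3–4) given single doses: 2 mg/kg iv in 100% DMSO, or 10 mg/kg po by gavage in 1% methylcellulose. Plasma was sampled at multiple times up to 24 h. Interanimal variability was below 20%.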

[6] = Half-life in rats was determined; type: ADME, organism-based; details: rat, in vivo; how it was run: as §1
[7] = Plasma clearance (in vivo) in rats was determined; type: ADME, organism-based; details: rat; how it was run: as §1
[8] = test system: Rattus norvegicus; experiment: Compound was evaluated in vivo for carrageenan induced mechanical hyperalgesia in rats, perorally; type: functional
How it was run: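 Male Sprague-Dawley rats (100–120 g) received 4.5 mg carrageenan intraplantar, with a 3 h post-injection paw pressure (vocalization) threshold. Agent was gavaged in 1% methylcellulose suspension (n = 8/dose) 1 h before the reading. Response is expressed as % of carrageenan hyperalgesia; the highest oral dose was 30 mg/kg, one determination.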

[9] = Half-life in mongrel dogs was determined; type: ADME, organism-based, Canis lupus familiaris; details: dog, in vivo
How it was run: (§2)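 Single doses in dogs (n = 2): 1 mg/kg iv in 100% DMSO, or 3 mg/kg po gavaged in 1% methylcellulose suspension. Plasma was sampled at multiple time points up to 24 h. Interanimal variability was below 20%.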

[10] = Oral bioavailability in dog (mongrel); type: ADME, organism-based, Canis lupus familiaris; details: in vivo; how it was run: as §2
[11] = test system: Rattus norvegicus; experiment: Compound was evaluated in vivo for carrageenan induced mechanical hyperalgesia in rats, intravenously; type: functional
How it was run: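 Male Sprague-Dawley rats (100–120 g) received 4.5 mg carrageenan in 0.15 mL saline intraplantar, or saline. Agent was given iv in 50% PEG-200/D5W (n = 6/dose) 15 min before the paw pressure read at 3 h. Threshold was taken as vocalization on an algometer.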

[12] = Plasma clearance (in vivo) in mongrel dogs was determined; type: ADME, organism-based, Canis lupus familiaris; details: dog; how it was run: as §2

T1 sequence (Q13224 whole entry, other chains not shown): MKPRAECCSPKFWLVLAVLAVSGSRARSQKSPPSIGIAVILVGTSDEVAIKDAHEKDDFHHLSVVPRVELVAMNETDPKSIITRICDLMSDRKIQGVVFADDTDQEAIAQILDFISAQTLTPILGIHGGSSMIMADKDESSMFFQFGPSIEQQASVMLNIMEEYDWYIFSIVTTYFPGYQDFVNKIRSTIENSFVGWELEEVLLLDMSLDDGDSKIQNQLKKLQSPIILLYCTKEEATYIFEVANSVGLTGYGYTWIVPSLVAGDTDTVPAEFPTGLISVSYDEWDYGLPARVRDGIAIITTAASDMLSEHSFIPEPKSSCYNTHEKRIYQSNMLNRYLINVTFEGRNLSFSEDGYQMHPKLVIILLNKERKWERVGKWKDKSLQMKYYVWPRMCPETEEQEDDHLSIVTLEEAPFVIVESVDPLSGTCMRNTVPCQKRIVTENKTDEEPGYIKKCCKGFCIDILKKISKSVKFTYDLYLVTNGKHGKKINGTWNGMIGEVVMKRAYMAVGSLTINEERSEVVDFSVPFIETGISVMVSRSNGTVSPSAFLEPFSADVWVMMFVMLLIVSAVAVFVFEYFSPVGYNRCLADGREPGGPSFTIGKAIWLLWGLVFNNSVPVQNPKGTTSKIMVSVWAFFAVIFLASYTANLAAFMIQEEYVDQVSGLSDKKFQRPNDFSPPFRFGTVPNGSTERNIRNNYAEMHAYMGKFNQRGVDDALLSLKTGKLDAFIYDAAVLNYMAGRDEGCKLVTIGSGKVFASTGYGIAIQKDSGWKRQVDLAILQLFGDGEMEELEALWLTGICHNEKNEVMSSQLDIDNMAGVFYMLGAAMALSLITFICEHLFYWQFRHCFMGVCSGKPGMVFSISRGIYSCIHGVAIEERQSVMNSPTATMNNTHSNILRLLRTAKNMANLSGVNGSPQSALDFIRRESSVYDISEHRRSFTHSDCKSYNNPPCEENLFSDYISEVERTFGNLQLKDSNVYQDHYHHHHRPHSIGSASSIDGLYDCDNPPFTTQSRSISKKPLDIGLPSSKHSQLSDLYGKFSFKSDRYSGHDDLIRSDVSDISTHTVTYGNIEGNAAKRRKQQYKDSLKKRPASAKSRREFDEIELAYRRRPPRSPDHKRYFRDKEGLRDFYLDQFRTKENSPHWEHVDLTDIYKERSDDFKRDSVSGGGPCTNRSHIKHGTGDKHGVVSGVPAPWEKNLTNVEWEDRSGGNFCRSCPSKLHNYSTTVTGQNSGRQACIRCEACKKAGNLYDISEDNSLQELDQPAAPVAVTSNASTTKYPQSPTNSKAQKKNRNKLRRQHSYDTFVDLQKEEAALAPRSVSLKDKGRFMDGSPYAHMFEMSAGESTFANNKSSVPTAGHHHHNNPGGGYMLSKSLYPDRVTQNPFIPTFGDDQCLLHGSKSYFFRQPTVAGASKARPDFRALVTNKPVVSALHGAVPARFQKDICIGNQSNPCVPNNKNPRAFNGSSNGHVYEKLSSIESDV
Chain of Voltage-gated inwardly rectifying potassium channel KCNH2 (Q12809 whole entry): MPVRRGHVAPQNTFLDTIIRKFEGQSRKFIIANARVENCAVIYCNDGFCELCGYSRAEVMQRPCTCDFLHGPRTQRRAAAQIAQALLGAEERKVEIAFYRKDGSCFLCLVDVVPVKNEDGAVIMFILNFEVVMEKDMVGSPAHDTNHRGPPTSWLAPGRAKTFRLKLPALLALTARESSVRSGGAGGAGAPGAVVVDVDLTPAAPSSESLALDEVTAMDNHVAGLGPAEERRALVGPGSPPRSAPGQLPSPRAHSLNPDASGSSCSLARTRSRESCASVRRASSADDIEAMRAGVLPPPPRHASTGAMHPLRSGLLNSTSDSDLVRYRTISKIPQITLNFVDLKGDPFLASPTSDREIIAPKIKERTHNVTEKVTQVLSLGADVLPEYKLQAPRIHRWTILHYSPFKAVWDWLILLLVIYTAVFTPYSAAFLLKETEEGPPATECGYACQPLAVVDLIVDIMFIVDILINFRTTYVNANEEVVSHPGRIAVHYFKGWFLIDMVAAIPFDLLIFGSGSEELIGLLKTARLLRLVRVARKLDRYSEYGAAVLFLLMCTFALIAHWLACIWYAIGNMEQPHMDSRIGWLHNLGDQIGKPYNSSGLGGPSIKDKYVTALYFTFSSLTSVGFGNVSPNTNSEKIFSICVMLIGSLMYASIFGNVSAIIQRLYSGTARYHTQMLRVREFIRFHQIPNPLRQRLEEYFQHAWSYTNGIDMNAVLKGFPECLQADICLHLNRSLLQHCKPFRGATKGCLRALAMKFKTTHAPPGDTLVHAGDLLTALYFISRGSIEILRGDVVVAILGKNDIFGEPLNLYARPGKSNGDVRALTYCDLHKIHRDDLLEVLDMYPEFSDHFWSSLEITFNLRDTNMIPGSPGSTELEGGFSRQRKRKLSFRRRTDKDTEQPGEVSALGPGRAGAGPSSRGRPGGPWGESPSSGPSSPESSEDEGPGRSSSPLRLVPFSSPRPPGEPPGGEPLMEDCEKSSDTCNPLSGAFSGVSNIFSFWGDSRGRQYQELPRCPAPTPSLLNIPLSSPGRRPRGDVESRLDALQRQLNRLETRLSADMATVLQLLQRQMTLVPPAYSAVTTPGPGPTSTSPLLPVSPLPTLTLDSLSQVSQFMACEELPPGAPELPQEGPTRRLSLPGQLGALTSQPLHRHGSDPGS

| SMILES | pIC50 [1] | pIC50 [2] | pKi [3] | IC50 [4] [nM] | bioavailability [5] [%] | half-life [6] [min] | clearance [7] [mL/min/kg] | Activity [8] [mg/kg] | half-life [9] [min] | bioavailability [10] [%] | Activity [11] [mg/kg] | clearance [12] [mL/min/kg] |
| --- | --- | --- | --- | --- | --- | --- | --- | --- | --- | --- | --- | --- |
| N#Cc1ccc2[nH]c(Cc3ccc(Oc4ccccc4)cc3)nc2c1 | 6.10 | 5.96 | 6.10 | 3400 |  |  |  |  |  |  |  |  |
| c1ccc(Oc2ccc(Cc3nc4ccccc4[nH]3)cc2)cc1 | 6.70 | 5.70 | 6.59 | 4200 |  |  |  |  |  |  |  |  |
| Oc1ccc2[nH]c(Cc3ccc(Oc4ccccc4)cc3)nc2c1 | 8.04 | 6.14 | 8.49 | 200 |  |  |  |  |  |  |  |  |
| CN(c1ccc2[nH]c(Cc3ccc(Oc4ccccc4)cc3)nc2c1)S(C)(=O)=O | 7.60 | 6.19 | 6.33 | 2000 |  |  |  |  |  |  |  |  |
| CC(=O)Nc1ccc2[nH]c(Cc3ccc(Oc4ccccc4)cc3)nc2c1 | 7.38 | 5.59 | 7.03 | 20000 |  |  |  |  |  |  |  |  |
| CS(=O)(=O)Nc1ccc2[nH]c(Cc3ccc(Oc4ccccc4)cc3)nc2c1 | 9.14 | 6.92 | 9.17 | 4000 | 97 | 118 | 8.3 | >30 |  |  |  |  |
| Oc1ccc2[nH]c(CN3CCC(Cc4ccccc4)CC3)nc2c1 | 8.09 | 5.59 |  | 670 | 20 | > 480 | 22.8 |  | 402 | 90 | 3.3 | 0.6 |
| CCCS(=O)(=O)Nc1ccc2[nH]c(Cc3ccc(Oc4ccccc4)cc3)nc2c1 | 7.72 | 6.40 | 7.68 | 4800 |  |  |  |  |  |  |  |  |
| Nc1ccc2[nH]c(Cc3ccc(Oc4ccccc4)cc3)nc2c1 | 7.11 | 6.92 | 6.74 | 2600 |  |  |  |  |  |  |  |  |
| COc1ccc2[nH]c(Cc3ccc(Oc4ccccc4)cc3)nc2c1 | 5.04 |  | 5.08 | 530 |  |  |  |  |  |  |  |  |
| Oc1ccc2[nH]c(CN3CCC(Cc4ccccc4F)CC3)nc2c1 | 8.01 | 5.54 | 9.07 | 730 | 6.4 | 60 | 12.3 |  | 390 | 87 | <3 | 0.6 |
| O=[N+]([O-])c1ccc2[nH]c(Cc3ccc(Oc4ccccc4)cc3)nc2c1 | 5.18 | 6.11 |  | 1200 |  |  |  |  |  |  |  |  |
| c1ccc(CC2CCN(Cc3nc4ccccc4[nH]3)CC2)cc1 | 6.15 | 5.85 | 6.38 | 2800 |  |  |  |  |  |  |  |  |
| Oc1ccc2[nH]c(CN3CCC(Cc4cccc(F)c4)CC3)nc2c1 | 7.36 | 5.68 | 8.38 | 520 |  |  |  |  |  |  |  |  |
| CC(C)S(=O)(=O)Nc1ccc2[nH]c(Cc3ccc(Oc4ccccc4)cc3)nc2c1 | 7.85 |  | 7.82 | 3100 |  |  |  |  |  |  |  |  |
| O=S(=O)(Nc1ccc2[nH]c(Cc3ccc(Oc4ccccc4)cc3)nc2c1)c1ccccc1 | 7.31 | 6.17 | 7.77 | 14000 |  |  |  |  |  |  |  |  |
| Oc1cccc2[nH]c(Cc3ccc(Oc4ccccc4)cc3)nc12 | 6.82 | 6.07 | 6.85 | 5500 |  |  |  |  |  |  |  |  |
| Cc1ccc(CC2CCN(Cc3nc4cc(O)ccc4[nH]3)CC2)cc1 | 8.24 | 6.41 | 9.40 | 830 |  |  |  |  |  |  |  |  |
| Oc1ccc2[nH]c(CN3CCC(Cc4ccc(F)cc4)CC3)nc2c1 | 7.92 | 6.30 | 8.96 | 620 |  |  |  |  |  |  |  |  |
| CS(=O)(=O)Nc1ccc2nc(CN3CCC(Cc4ccccc4)CC3)[nH]c2c1 | 8.72 | 6.47 | 9.00 | 1500 |  |  |  |  |  |  |  |  |
| Oc1ccc2[nH]c(CN3CCC(Cc4c(F)cccc4F)CC3)nc2c1 | 7.68 | 5.52 | 9.09 | 2600 |  |  |  |  |  |  |  |  |
| CCS(=O)(=O)Nc1ccc2[nH]c(Cc3ccc(Oc4ccccc4)cc3)nc2c1 | 8.68 | 5.80 | 8.52 | 2800 |  |  |  |  |  |  |  |  |
| CC(C)S(=O)(=O)Nc1ccc2[nH]c(CN3CCC(Cc4ccccc4)CC3)nc2c1 | 6.52 |  | 6.62 | 570 |  |  |  |  |  |  |  |  |
